Measurements from ChEMBL document CHEMBL1177638, “Synthesis of pyrrolo[3,2-h]quinolinones with good photochemotherapeutic activity and no DNA damage” (Bioorg Med Chem, 2010).

Columns and labels:
Type in all cases: functional, cell-based
[1] = Phototoxicity against human sNCTC-2544 cells irradiated with 3.75 J/cm'2 after 72 hrs by MTT assay; settings: NCTC-2544, light or radiation study
How it was run: (§1)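 Cells were seeded at 8 × 10³ and preincubated 18 h at 37 °C, 5% CO₂. Jurkat and K-562 grew in RPMI-1640, MCF-7 and NCTC-2544 in DMEM, and LoVo in Ham's F12, all with 10% FBS plus penicillin and streptomycin. Compounds in DMSO were diluted in HBSS, pH 7.2 (range 20–0.31; DMSO ≤1%) and applied 30 min at 37 °C. Wells were then UV-A irradiated (365 nm; 2.5 or 3.75 J/cm²), medium was replaced, and MTT was read after 72 h.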

MCF7 [2] = experiment: Phototoxicity against human MCF7 cells irradiated with 3.75 J/cm'2 after 72 hrs by MTT assay; settings: MCF7, light or radiation study; how it was run: as §1
Jurkat [3] = experiment: Phototoxicity against human Jurkat cells irradiated with 2.5 J/cm'2 after 72 hrs by MTT assay; settings: light or radiation study; how it was run: as §1
LoVo [4] = experiment: Phototoxicity against human LoVo cells irradiated with 3.75 J/cm'2 after 72 hrs by MTT assay; settings: light or radiation study; how it was run: as §1
MCF7 [5] = experiment: Phototoxicity against human MCF7 cells irradiated with 2.5 J/cm'2 after 72 hrs by MTT assay; settings: MCF7, light or radiation study; how it was run: as §1
K562 [6] = experiment: Phototoxicity against human K562 cells irradiated with 2.5 J/cm'2 after 72 hrs by MTT assay; settings: K562, light or radiation study; how it was run: as §1
K562 [7] = experiment: Phototoxicity against human K562 cells irradiated with 3.75 J/cm'2 after 72 hrs by MTT assay; settings: K562, light or radiation study; how it was run: as §1
Jurkat [8] = experiment: Phototoxicity against human Jurkat cells irradiated with 3.75 J/cm'2 after 72 hrs by MTT assay; settings: light or radiation study; how it was run: as §1
LoVo [9] = experiment: Phototoxicity against human LoVo cells irradiated with 2.5 J/cm'2 after 72 hrs by MTT assay; settings: light or radiation study; how it was run: as §1
[10] = Phototoxicity against human sNCTC-2544 cells irradiated with 2.5 J/cm'2 after 72 hrs by MTT assay; settings: NCTC-2544, light or radiation study; how it was run: as §1

SMILES	IC50 [1] [µM]	IC50 (MCF7 [2]) [nM]	IC50 (Jurkat [3]) [nM]	IC50 (LoVo [4]) [nM]	IC50 (MCF7 [5]) [µM]	IC50 (K562 [6]) [µM]	IC50 (K562 [7]) [µM]	IC50 (Jurkat [8]) [nM]	IC50 (LoVo [9]) [nM]	IC50 [10] [µM]
O=c1[nH]c2c(cc1S(=O)(=O)c1ccccc1)CCc1ccn(S(=O)(=O)c3ccccc3)c1-2	> 20	> 20000	> 20000	> 20000	> 20	> 20	> 20	> 20000	> 20000	> 20
O=c1[nH]c2c(cc1S(=O)(=O)c1ccccc1)CCc1cc[nH]c1-2	> 20	> 20000	> 20000	> 20000	> 20	> 20	> 20	> 20000	> 20000	> 20
N#Cc1cc2c([nH]c1=O)-c1c(ccn1S(=O)(=O)c1ccccc1)CC2	> 20	> 20000	> 20000	> 20000	> 20	> 20	> 20	> 20000	> 20000	> 20
O=c1[nH]c2c(cc1S(=O)(=O)c1ccccc1)CCc1ccn(Cc3ccccc3)c1-2	5.5	1700	1300	2200	4	4.8	3.3	1100	2600	7.5
COc1ccc(Cn2ccc3c2-c2[nH]c(=O)c(S(=O)(=O)c4ccccc4)cc2CC3)cc1	2.7	1800	1600	2000	4.2	3.1	2.5	1200	2800	4.3
CCOC(=O)c1cc2c(n1Cc1ccc(C)cc1)-c1[nH]c(=O)c(S(=O)(=O)c3ccccc3)cc1CC2	2.2	1400	1500	1000	1.7	1.3	1	1200	1600	2.7
Cn1ccc2c1-c1[nH]c(=O)c(S(=O)(=O)c3ccccc3)cc1CC2	> 20	> 20000	> 20000	> 20000	> 20	> 20	> 20	> 20000	> 20000	> 20
O=c1[nH]c2c(cc1S(=O)(=O)c1ccccc1)CCc1ccn(-c3ccccc3)c1-2	> 20	> 20000	> 20000	> 20000	> 20	> 20	> 20	> 20000	> 20000	> 20
CCOC(=O)c1cc2c([nH]1)-c1[nH]c(=O)c(S(=O)(=O)c3ccccc3)cc1CC2	7.2	4300	3500	4600	6.1	6.1	5.3	2500	5500	9.3
Cc1ccc(Cn2ccc3c2-c2[nH]c(=O)c(S(=O)(=O)c4ccccc4)cc2CC3)cc1	2.6	2400	1600	2300	3.8	2.7	2.4	1200	2700	3.3
